In data set [1] the test system is Trypanosoma brucei. The data set is described as follows: Antimicrobial activity against Trypanosoma brucei NfxR1. The class given is functional, organism-based. Summed up:
(§1)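 T. brucei bloodstream-form single-marker S427 (wild type) and cloned nifurtimox-resistant lines, cultured at 37°C in HMI9-T with 2.5 µg/ml G418. Growth inhibition measured, data corrected for background cell density and expressed as % of untreated cells. EC50 from a two-parameter fit with slope factor. At least three independent experiments; weighted means ± weighted SD.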

For data set [2], the system named is Trypanosoma brucei. Nature of the data set: Selectivity ratio of EC50 for Trypanosoma brucei NfxR1 to EC50 for Trypanosoma brucei. The data set is classed as functional. Summed up: (§2)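 Resistance factor taken as EC50 for resistant cells divided by EC50 for wild-type S427 bloodstream T. brucei, both from the same in vitro growth-inhibition assay. EC50 values come from at least three independent experiments.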

Data set [3] relates to Trypanosoma brucei. Nature of the data set: Antimicrobial activity against Trypanosoma brucei NfxR2. The data set is classed as functional, organism-based. Summed up: as §1
In data set [4] the test system is Trypanosoma brucei. Nature of the data set: Antimicrobial activity against Trypanosoma brucei. The data set is classed as functional, organism-based. Summed up: as §1
Data set [5] deals with Blood. The data set is described as follows: Metabolic stability in blood of NMRI mouse assessed as accumulation of sulfone metabolite at 200 mg/kg, po measured after 8 hrs. As to conditions: in vivo.
In data set [6] the test system is Trypanosoma brucei. The data set is described as follows: Selectivity ratio of EC50 for Trypanosoma brucei NfxR2 to EC50 for Trypanosoma brucei. The class given is functional. In short, it runs like this:
as §2

Data set [7] can be described thus: Fraction unbound in plasma of NMRI mouse at 200 mg/kg, po. The data set is classed as ADME, organism-based. Also on record: dose 200 mg/kg, route oral.
Data set [8] in a line: Cmax in NMRI mouse at 200 mg/kg, po after 15 mins. The data set is classed as ADME, organism-based. On the set-up: dose 200 mg/kg, route oral. As to conditions: in vivo. Summed up:
(§3)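 Single oral dose of 200 mg/kg to NMRI mice, vehicle 10% DMSO in peanut oil. Tail-vein blood (10 µl) taken into water at 0.25, 0.5, 1, 2, 4, 6 and 8 h. Samples extracted by acetonitrile protein precipitation with internal standard. Parent and sulfoxide and sulfone metabolites measured by UPLC-MS/MS (positive ESI, MRM). Triplicate measurements.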

Data set [9] deals with Trypanosoma brucei. Nature of the data set: Antimicrobial activity against Trypanosoma brucei NfxR1 infected in mouse assessed as decrease in parasitemia level at 200 mg/kg, QD for 3 days measured on day 60 by neubuaer hemocytometry.
Data set [10] has as its system Blood. Nature of the data set: Metabolic stability in blood of NMRI mouse assessed as accumulation of sulfoxide metabolite at 200 mg/kg, po measured after 2 hrs. As to conditions: in vivo. The class given is ADME, organism-based. Also on record: dose 200 mg/kg, route oral. Summed up: as §3
Data set [11] relates to Trypanosoma brucei. Nature of the data set: Antimicrobial activity against wild type Trypanosoma brucei infected NMRI assessed as cure rate at 50 mg/kg, QD for 3 days measured on day 6 by neubuaer hemocytometry.
Data set [12] concerns Trypanosoma brucei. The data set is described as follows: Antimicrobial activity against wild type Trypanosoma brucei infected in dosed NMRI administered QD for 3 days measured on day 6 by neubuaer hemocytometry.
Data set [13] has as its system Trypanosoma brucei. Nature of the data set: Antimicrobial activity against Trypanosoma brucei NfxR1 infected in dosed NMRI administered QD for 3 days measured on day 6 by neubuaer hemocytometry.
Data set [14] concerns Trypanosoma brucei. The data set is described as follows: Antimicrobial activity against Trypanosoma brucei wild type.
The test system of data set [15] is Trypanosoma brucei. Described as above. The source holds these as a separate data set.
Data set [16] deals with Trypanosoma brucei. Nature of the data set: animal or person. As to conditions: in Mus musculus, ip, 96 h.
Data set [17] concerns Trypanosoma brucei. As to conditions: NfxR1, 100 mg/kg.
For data set [18], the system named is Trypanosoma brucei gambiense. The data set is described as follows: Antimicrobial activity against Trypanosoma brucei gambiense.

pEC50: −log10 of the molar value. Converted amounts (≈) assume the structure as drawn. The source made the active and inactive calls. Some results are limits rather than exact numbers.

A word on the pEC50: it is the EC50 on a negative log10 scale, so that one unit is a factor of ten. A lower pEC50 goes with a large EC50. Regarding `Cn1c([N+](=O)[O-])cnc1COc1ccc(S(C)(=O)=O)cc1` [FEXINIDAZOLE SULFONE], the pEC50 in the data set with Trypanosoma brucei [1] was 5.02; with Trypanosoma brucei [3], 5.02; in the data set with Trypanosoma brucei [4], 6.21. In addition, the “Ratio EC50” value in the data set on Trypanosoma brucei [2] and in the data set with Trypanosoma brucei [6] was 15 each time. In addition, the Stability with Blood [5] was found to be 55000 ng/mL.

For `Cn1c([N+](=O)[O-])cnc1COc1ccc([S+](C)[O-])cc1` (configuration not stated) [FEXINIDAZOLE SULFOXIDE], the figures for the negative-log EC50 (pEC50) in the data set on Trypanosoma brucei [1], in the data set on Trypanosoma brucei [3] and in the data set with Trypanosoma brucei [4] were 4.74, 4.68 and 5.85, respectively. The “Ratio EC50” value in the data set on Trypanosoma brucei [2] was found to be 13; in the data set with Trypanosoma brucei [6] it was 15.

Broadly, the fraction unbound is the share of the substance not bound to proteins or other matrix. A lower fraction unbound goes with little free substance. By Cmax is commonly meant the highest concentration seen after dosing. For orientation: ED50 means the midpoint of the dose-response relation. In general, MIC refers to the smallest concentration in the dilution series that meets the test's criterion for growth inhibition. Regarding `CSc1ccc(OCc2ncc([N+](=O)[O-])n2C)cc1` [FEXINIDAZOLE], the free fraction (fraction unbound) in data set [7] stood at 0.147. The compound further yielded a peak concentration (Cmax) in data set [8] of 961 ng/mL. For the same compound, in the data set on Trypanosoma brucei [9], the inhibition entry was “inactive”. Also, in the data set on Blood [10], the Stability was found to be 40000 ng/mL. For the same compound, in the data set on Trypanosoma brucei [11], the Activity is 100%. For the same compound, the median effective dose (ED50) is 21 mg/kg with Trypanosoma brucei [12] and 171 mg/kg in the data set on Trypanosoma brucei [13]. Moreover, in the data set with Trypanosoma brucei [14], the minimum inhibitory concentration (MIC) came to 17.7 µM (≈ 4.94 µg/mL).

In turn, `CC1CS(=O)(=O)CCN1/N=C/c1ccc([N+](=O)[O-])o1` (configuration not stated) [NIFURTIMOX] returned an MIC in the data set with Trypanosoma brucei [15] of 15.2 µM (≈ 4.37 µg/mL). Moreover, in the data set with Trypanosoma brucei [16], the 50% effective dose (ED50) was 36.7 mg/kg and the ED99 was 128 mg/kg. In the data set with Trypanosoma brucei [17], the inhibition result is “inactive”. Further, the pEC50 in data set [18] is 6.59.

For the compound `NCCCC(N)(C(=O)O)C(F)F` (configuration not stated) [EFLORNITHINE], the negative logarithm of the EC50 (pEC50) was 4.92 with Trypanosoma brucei [1], 4.94 in the data set with Trypanosoma brucei [3] and 4.79 in the data set with Trypanosoma brucei [4]. Besides, the “Ratio EC50” value in the data set with Trypanosoma brucei [2] and in the data set with Trypanosoma brucei [6] was 1 each time.

In the case of `O=[N+]([O-])c1cn2c(n1)OC[C@@H](OCc1ccc(OC(F)(F)F)cc1)C2` [PRETOMANID], the pEC50 in the data set with Trypanosoma brucei [1] is 4.52; with Trypanosoma brucei [3], 4.51; in the data set on Trypanosoma brucei [4], 4.42. For the same compound, the “Ratio EC50” value in the data set with Trypanosoma brucei [2] and with Trypanosoma brucei [6] was 1 each time.

As to `O=C(Cn1ccnc1[N+](=O)[O-])NCc1ccccc1` [BENZNIDAZOLE], the pEC50 in the data set with Trypanosoma brucei [1] is 3.81; with Trypanosoma brucei [3], 3.81; in the data set on Trypanosoma brucei [4], 4.52. Moreover, the “Ratio EC50” value with Trypanosoma brucei [2] and in the data set with Trypanosoma brucei [6] was 5 in each case.

Take `NC(=O)N/N=C/c1ccc([N+](=O)[O-])o1` [NITROFURAZONE]: the pEC50 was 5.43 in the data set with Trypanosoma brucei [1], 5.43 in the data set with Trypanosoma brucei [3] and 6.51 in the data set with Trypanosoma brucei [4]. Moreover, the “Ratio EC50” value in the data set on Trypanosoma brucei [2] and in the data set with Trypanosoma brucei [6] was 12 in each case.

For the compound `Cc1ncc([N+](=O)[O-])n1CCO` [METRONIDAZOLE], the negative-log EC50 (pEC50) in the data set on Trypanosoma brucei [1], in the data set on Trypanosoma brucei [3] and with Trypanosoma brucei [4] was < 3.30 each time.

`NC(=O)c1cc(N2CC2)c([N+](=O)[O-])cc1[N+](=O)[O-]` [TRETAZICAR]: the values for the pEC50 in the data set on Trypanosoma brucei [1], in the data set on Trypanosoma brucei [3] and in the data set with Trypanosoma brucei [4] were 5.10, 4.99 and 6.27, respectively. Besides, the “Ratio EC50” value with Trypanosoma brucei [2] is given as 15; in the data set on Trypanosoma brucei [6], 19.

With `N=C(N)c1ccc(OCCCCCOc2ccc(C(=N)N)cc2)cc1` [PENTAMIDINE], the negative-log EC50 (pEC50) was 8.59 in the data set with Trypanosoma brucei [1], 8.77 with Trypanosoma brucei [3] and 9.02 in the data set on Trypanosoma brucei [4]. The “Ratio EC50” value in the data set with Trypanosoma brucei [2] is given as 3; in the data set with Trypanosoma brucei [6], 2.
